Experimental data collected from several papers.
Each line is one published result; the experiments were not run side by side.
Mc1r: Melanocyte-stimulating hormone receptor (Mc1r, Mus musculus, UniProt Q01727)
PSMB8: Proteasome subunit beta type-8 (PSMB8, Homo sapiens, UniProt P28062)

CSCC[C@H](N)C(=O)NCC(=O)N[C@@H](Cc1c[nH]cn1)C(=O)N[C@@H](Cc1ccccc1)C(=O)N[C@@H](CCCNC(=N)N)C(=O)N[C@@H](Cc1c[nH]c2ccccc12)C(=O)N[C@@H](CC(=O)O)C(=O)N[C@@H](CCCNC(=N)N)C(=O)N[C@@H](Cc1ccccc1)C(=O)NCC(=O)O
EC50 (Mc1r; reporter gene; agonist): 1590 nM

CC(C)C[C@H](NC(=O)[C@H](Cc1ccccc1)N=[N+]=[N-])C(=O)N[C@@H](CC(F)(F)F)C(=O)N[C@H](/C=C/S(C)(=O)=O)Cc1ccc(CN)cc1
IC50 (PSMB8; enzyme activity; inhibitor; lysate): 1830 nM

CN1CCN(c2ccc(Nc3ncc4cc(C#N)c(=O)n(C5CCCC5)c4n3)cc2)CC1
IC50 (Ephrin type-A receptor 1 (EPHA1, Homo sapiens, UniProt P21709); enzyme activity; inhibitor): 57.6 nM

CC[C@H](C)[C@H](NC(=O)[C@H](CO)NC(=O)[C@H](Cc1ccc(O)cc1)NC(=O)[C@H](CC(=O)O)NC(=O)[C@H](CO)NC(=O)[C@@H](NC(=O)[C@H](Cc1ccccc1)NC(=O)[C@@H](NC(=O)CNC(=O)[C@H](CCC(=O)O)NC(=O)[C@H](C)NC(=O)[C@@H](N)Cc1ccc(O)cc1)[C@@H](C)O)[C@@H](C)CC)C(=O)N[C@@H](C)C(=O)N[C@@H](CCSC)C(=O)N[C@@H](CC(=O)O)C(=O)N[C@@H](CCCCN)C(=O)N[C@H](C(=O)N[C@@H](Cc1c[nH]cn1)C(=O)N[C@@H](CCC(N)=O)C(=O)N[C@@H](CCC(N)=O)C(=O)N[C@@H](CC(=O)O)C(=O)N[C@@H](Cc1ccccc1)C(=O)N[C@H](C(=O)N[C@@H](CC(N)=O)C(=O)N[C@@H](Cc1c[nH]c2ccccc12)C(=O)N[C@@H](CC(C)C)C(=O)N[C@@H](CC(C)C)C(=O)N[C@@H](C)C(=O)N[C@@H](CCC(N)=O)C(=O)N[C@@H](CCCCN)C(=O)NCC(=O)N[C@@H](CCCCN)C(=O)N[C@@H](CCCCN)C(=O)N[C@@H](CC(N)=O)C(=O)N[C@@H](CC(=O)O)C(=O)N[C@@H](Cc1c[nH]c2ccccc12)C(=O)N[C@@H](CCCCN)C(=O)N[C@@H](Cc1c[nH]cn1)C(=O)N[C@@H](CC(N)=O)C(=O)N[C@H](C(=O)N[C@H](C(=O)N[C@@H](CCC(N)=O)C(=O)O)[C@@H](C)O)[C@@H](C)CC)C(C)C)[C@@H](C)CC
EC50 (Glucagon receptor (GCGR, Homo sapiens, UniProt P47871); reporter gene; agonist; luciferase): > 1000 nM

Cc1ncc(C(=O)N[C@@H](CC(C)C)C(=O)N[C@@H](CC(C)C)C(=O)N[C@H](/C=C/S(C)(=O)=O)Cc2ccc(CN)cc2)s1
IC50 (PSMB8; enzyme activity; inhibitor; lysate): > 10000 nM

CSCC[C@H](NC(=O)[C@@H](NC(=O)[C@@H](N)Cc1ccc(O)cc1)C(C)C)C(=O)NCC(=O)N[C@@H](Cc1c[nH]cn1)C(=O)N[C@@H](Cc1ccccc1)C(=O)N[C@@H](CCCNC(=N)N)C(=O)N[C@@H](Cc1c[nH]c2ccccc12)C(=O)O
EC50 (Mc1r; reporter gene; agonist): 2900 nM

CCOc1ccc2c(-c3cc(C)nc(Nc4cc(OC)cc(C(F)(F)F)c4)n3)cnn2n1
IC50 (Homeodomain-interacting protein kinase 2 (HIPK2, Homo sapiens, UniProt Q9H2X6); enzyme activity; inhibitor): > 10000 nM

Cc1ncc(C(=O)N[C@@H](CCC2CCCCC2)C(=O)N[C@@H](CC(C)C)C(=O)N[C@H](/C=C/S(C)(=O)=O)Cc2ccc(CN)cc2)s1
IC50 (PSMB8; enzyme activity; inhibitor; lysate): 410 nM

N=C(N)NCCC[C@H](NC(=O)[C@H](CC(=O)O)NC(=O)[C@H](Cc1c[nH]c2ccccc12)NC(=O)[C@H](CCCNC(=N)N)NC(=O)[C@H](Cc1ccccc1)NC(=O)[C@H](Cc1c[nH]cn1)NC(=O)CN)C(=O)N[C@@H](Cc1ccccc1)C(=O)NCC(=O)O
EC50 (Mc1r; reporter gene; agonist): 7860 nM

CC1=C(/C=C/C(C)=C/C=C/C(C)=C/C=O)C(C)(C)CCC1
Kd (Cellular retinoic acid-binding protein 2 (CRABP2, Homo sapiens, UniProt P29373, R133K/Y135F); binding; fluorescence): 120 nM

N=C(N)NCCC[C@H](N)C(=O)N[C@@H](Cc1ccccc1)C(=O)NCC(=O)O
EC50 (Mc1r; reporter gene; agonist): > 100000 nM

Cc1ncc(C(=O)N[C@@H](CC2CCC3CCCCC3C2)C(=O)N[C@@H](CC(C)C)C(=O)N[C@H](/C=C/S(C)(=O)=O)Cc2ccc(CN)cc2)s1 (stereo partly shown)
IC50 (PSMB8; enzyme activity; inhibitor; lysate): > 10000 nM

C[C@@H]1NC(=O)[C@H](CCCNC(=N)N)NC(=O)[C@H](Cc2ccccc2)NC(=O)[C@H](Cc2ccccc2)NC(=O)[C@H](CCCNC(=N)N)NC(=O)[C@@H]2CCCN2C(=O)[C@H]2CCCN2C(=O)[C@H](Cc2ccccc2)NC1=O
EC50 (Mc1r; reporter gene; agonist): > 100000 nM
